According to ChEMBL document CHEMBL1138467, “Indomethacin amides as a novel molecular scaffold for targeting Trypanosoma cruzi sterol 14alpha-demethylase” (J Med Chem, 2009):
Calls of active or inactive are those of the source. No cut-off for these calls is given here.

How the values were obtained:
[1] = target: Sterol 14-alpha demethylase (Trypanosoma cruzi (strain CL Brener)) (UniProt Q7Z1V1); assay: Inhibitory potency at Trypanosoma cruzi CYP51 assessed as molar ratio of drug to enzyme required to slow down the reaction twofold at 1 uM enzyme concentration
Procedure, shortened: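 Reconstituted with T. brucei CPR and DLPC (TCCYP51:CPR:DLPC 1:2:50). Final mix: 1 μM TCCYP51, 50 μM [3H]-MDL in MOPS pH 7.4 with KCl, MgCl2, glycerol and an isocitrate/isocitrate dehydrogenase system. Inhibitors 1–100 μM, 5 min preincubation at 37°C, started with NADPH. Sterols by reverse-phase radio-HPLC. I/E2 is the inhibitor/enzyme molar ratio halving the initial rate.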

Trypanosoma cruzi [2] = assay: Antitrypanosomal activity against Trypanosoma cruzi trypomastigotes in cardiomyocytes; type: functional, organism-based
Procedure, shortened: (§1)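 Trypomastigotes (10^6) were pre-exposed for 30 min to inhibitor in DMSO (1–50 μM) or DMSO control. They then infected rat cardiomyocyte monolayers in triplicate at 10 parasites/cell for 2 h. Unbound parasites were removed and cells were grown in DMEM/10% FBS for 72 h. Parasites per 200 cells and % infection were counted on Giemsa-stained monolayers. Results are mean ± SD, with Student t test.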

[3] = target: T1, Prostaglandin G/H synthase 2 (Mus musculus) (UniProt Q05769); assay: Inhibitory potency at mouse COX2 assessed as molar ratio of drug to enzyme required to slow down the reaction twofold at 0.1 uM enzyme concentration
T1 sequence (whole entry): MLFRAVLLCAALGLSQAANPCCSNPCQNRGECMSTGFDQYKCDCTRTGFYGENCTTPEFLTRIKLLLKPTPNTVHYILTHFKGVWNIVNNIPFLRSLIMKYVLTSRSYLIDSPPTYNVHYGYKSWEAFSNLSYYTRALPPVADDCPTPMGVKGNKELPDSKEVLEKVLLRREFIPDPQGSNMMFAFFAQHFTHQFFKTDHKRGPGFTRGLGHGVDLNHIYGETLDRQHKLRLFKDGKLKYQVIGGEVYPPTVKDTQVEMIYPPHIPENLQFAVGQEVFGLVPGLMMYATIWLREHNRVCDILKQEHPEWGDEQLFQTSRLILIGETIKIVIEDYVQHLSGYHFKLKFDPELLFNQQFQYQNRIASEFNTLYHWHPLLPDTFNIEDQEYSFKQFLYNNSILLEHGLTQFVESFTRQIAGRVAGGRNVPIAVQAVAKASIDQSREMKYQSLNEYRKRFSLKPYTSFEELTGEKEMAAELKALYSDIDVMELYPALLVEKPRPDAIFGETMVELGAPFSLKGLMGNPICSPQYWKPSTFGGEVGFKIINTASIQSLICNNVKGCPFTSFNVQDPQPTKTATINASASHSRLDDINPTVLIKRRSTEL
Procedure, shortened: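 Mouse cyclooxygenase-2 at 100 nM final concentration. Potency is expressed as the inhibitor/enzyme molar ratio giving a two-fold decrease in the initial rate of catalysis (I/E2).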

Trypanosoma cruzi [4] = assay: Antitrypanosomal activity against Trypanosoma cruzi amastigotes in cardiomyocytes; type: functional; procedure, shortened: as §1
[5] = target: Sterol 14-alpha demethylase (Trypanosoma cruzi (strain CL Brener), UniProt Q7Z1V1); assay: Binding affinity to Trypanosoma cruzi CYP51 expressed in Escherichia coli by spectral titration
Trypanosoma cruzi [6] = assay: Antitrypanosomal activity against Trypanosoma cruzi epimastigotes assessed as blocking of cellular sterol composition at 50 uM after 24 hrs
Trypanosoma cruzi [7] = assay: Antitrypanosomal activity against Trypanosoma cruzi trypomastigote in cardiomyocytes assessed as decrease in intracellular parasites at 20 uM after 72 hrs; type: functional, organism-based; procedure, shortened: as §1
Trypanosoma cruzi [8] = assay: Antitrypanosomal activity against Trypanosoma cruzi trypomastigotes in cardiomyocytes at 10 uM after 72 hrs; type: functional, organism-based; procedure, shortened: as §1

Sterol 14-alpha demethylase, sequence (Q7Z1V1 whole entry): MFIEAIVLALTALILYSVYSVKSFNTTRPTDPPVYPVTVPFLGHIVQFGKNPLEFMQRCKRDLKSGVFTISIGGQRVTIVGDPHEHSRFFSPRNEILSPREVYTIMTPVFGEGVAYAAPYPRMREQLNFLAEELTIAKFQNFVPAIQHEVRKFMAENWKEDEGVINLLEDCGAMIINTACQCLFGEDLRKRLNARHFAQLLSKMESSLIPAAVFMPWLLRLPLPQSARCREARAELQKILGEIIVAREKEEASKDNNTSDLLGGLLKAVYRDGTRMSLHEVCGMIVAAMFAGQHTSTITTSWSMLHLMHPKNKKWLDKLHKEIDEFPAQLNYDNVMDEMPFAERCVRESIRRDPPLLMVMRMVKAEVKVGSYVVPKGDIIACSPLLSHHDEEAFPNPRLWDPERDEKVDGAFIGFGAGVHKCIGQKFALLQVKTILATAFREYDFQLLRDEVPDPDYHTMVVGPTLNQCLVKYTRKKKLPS
Sterol 14-alpha demethylase (Trypanosoma cruzi (strain CL Brener)), sequence (Q7Z1V1 whole entry, looked up): as the sequence (Q7Z1V1 whole entry) above

Compound | Ratio [1] | Activity (Trypanosoma cruzi [2]) | Ratio [3] | Activity (Trypanosoma cruzi [4]) | Kd [5] [nM] | Activity (Trypanosoma cruzi [6]) | EC50 (Trypanosoma cruzi [4]; read-out: ED50 (the source's name)) [nM] | Activity (Trypanosoma cruzi [7]) | Activity (Trypanosoma cruzi [8])
COc1ccc2c(c1)c(CC(=O)NCc1ccccn1)c(C)n2C(=O)c1ccc(Cl)cc1 | 13 | Dose-dependent effect | > 10 | Dose-dependent effect | 7600 | – | – | – | –
CCC(C(=O)Nc1ccncc1)c1ccccc1 (stereo unspecified) | 10 | – | – | – | 440 | – | – | – | –
COc1ccc2c(c1)c(CC(=O)NCCc1cccnc1)c(C)n2C(=O)c1ccc(Cl)cc1 | 6.3 | Dose-dependent effect | – | – | 2310 | Active | < 1000 | – | –
O=C(Nc1ccncc1)C1c2ccccc2Oc2ccccc21 | 14 | – | – | – | 750 | – | – | – | –
COc1ccc2c(c1)c(CC(=O)NCc1ccc(C(F)(F)F)nc1)c(C)n2C(=O)c1ccc(Cl)cc1 | 7.7 | – | < 1 | – | – | – | – | – | –
COc1ccc2c(c1)c(CC(=O)NCc1ccncc1)c(C)n2C(=O)c1ccc(Cl)cc1 | 10 | – | 10 | – | 540 | – | – | – | –
CC1CCC(C(=O)NC(Cc2c[nH]c3ccccc23)C(=O)Nc2ccncc2)CC1 (stereo unspecified) | – | Dose-dependent effect | – | Dose-dependent effect | – | – | – | – | –
COc1ccc2c(c1)c(CC(=O)NCc1ccc(Cl)nc1)c(C)n2C(=O)c1ccc(Cl)cc1 | 4.2 | Dose-dependent effect | < 1 | Dose-dependent effect | – | – | – | – | –
COc1ccc2c(c1)c(CC(=O)NCC(C)c1ccccc1)c(C)n2C(=O)c1ccc(Cl)cc1 (stereo unspecified) | < 1 | – | > 40 | – | 150 | – | – | Active | Active
COc1ccc2c(c1)c(CC(=O)NCCc1cccc(Cl)c1)c(C)n2C(=O)c1ccc(Cl)cc1 | < 1 | – | < 1 | – | 360 | – | – | Active | Active
COc1ccc2c(c1)c(CC(=O)NC(C)c1ccncc1)c(C)n2C(=O)c1ccc(Cl)cc1 (stereo unspecified) | 8.5 | – | 1.7 | – | 370 | – | – | – | –
COc1ccc2c(c1)c(CC(=O)Nc1ncccn1)c(C)n2C(=O)c1ccc(Cl)cc1 | 15 | – | 3.6 | – | – | – | – | – | –
COc1ccc2c(c1)c(CC(=O)Nc1cccnc1)c(C)n2C(=O)c1ccc(Cl)cc1 | 9.1 | – | 2.1 | – | 290 | – | – | – | –
COc1ccc2c(c1)c(CC(=O)Nc1ccccn1)c(C)n2C(=O)c1ccc(Cl)cc1 | 11 | – | 2.1 | – | 3300 | – | – | – | –
